Measured values reported in publication PMC10847618 (Heliyon, 2024).
pIC50, pKd: −log10 of the molar value. Values joined by “and” are separate entries in the source; they are usually repeats but may differ in a detail not shown here. Identical values can stand only once. “Also recorded” adds a separate entry of the source. Like-named read-outs stand apart in the source and are kept apart here.

Columns and labels:
PfCDPK1 = settings: cited from earlier work
P. falciparum CQ^S-3D7 [1] = experiment: Growth inhibition assay; format: cell-based, Plasmodium falciparum; settings: for pIC50: one intra-erythrocytic cycle; for inhibition at 10 µM: 3D7, 10 μM
P. falciparum CQ^R-RKL-9 = experiment: Growth inhibition assay; format: cell-based, Plasmodium falciparum
CQ^S-3D7 P. falciparum = experiment: Growth progression analysis / blood stage-specific effect; format: cell-based, Plasmodium falciparum
[2] = test system: hemozoin in synchronized ring-stage parasites; experiment: Hemozoin assay; format: cell-based, Plasmodium falciparum; settings: 10 μM; 30 h
How it was run: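 P. falciparum cultures were synchronized at ring stage, held at 6 % parasitemia, and treated with test compound for 30 h in triplicate. Cells were then treated with 2.5 % SDS in 0.1 M sodium bicarbonate (pH 8.8) for 10 min at RT and centrifuged. The pellet was resuspended in 5 % SDS/50 mM NaOH for 30 min. Monomeric heme was read as A405 minus A750.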

Hemolytic activity = format: cell-based, human; settings: human, red blood cell suspension (10 %, v/v), pH 7.4
How it was run: (§1)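 Washed human RBCs (10 %, v/v) were resuspended in PBS (pH 7.4) and incubated with test compound at 1.5–800 μM for 1 h at 37 °C. After centrifugation, supernatant absorbance was read at 415 nm. RBCs treated with 1 % (v/v) Triton X-100 were the positive control. Run in triplicate.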

human RBCs = experiment: Hemolytic activity; format: cell-based; settings: 1.5–800 μM
How it was run: as §1

MTT cytotoxicity assay [3] = format: cell-based, human; settings: human, HEK293 cells
How it was run: (§2)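 Cells were seeded in DMEM with 10 % FBS (HEK293 2 × 10^4 per well; HepG2 10^4 per well) and incubated overnight at 37 °C in 5 % CO2. Test compound was added at 2.5–600 μM (HEK293) or 2–500 μM (HepG2) for 24 h at 37 °C, with untreated cells as control. MTT was added (stock 5 mg/mL in PBS), formazan was dissolved in DMSO, and absorbance read at 570 nm. Run in triplicate.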

HEK293 cells = experiment: MTT cytotoxicity assay; format: cell-based, human; settings: HEK293; 2.5–600 μM
How it was run: as §2

MTT cytotoxicity assay [4] = format: cell-based, human; settings: human, HepG2 cells
How it was run: as §2

HepG2 cells = experiment: MTT cytotoxicity assay; format: cell-based, human; settings: HepG2; 2–500 μM
How it was run: as §2

[5] = target: recombinant 6xHis-CDPK1 protein (rPfCDPK1) (Plasmodium falciparum, UniProt P62344); experiment: Microscale thermophoresis; format: binding
How it was run: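 Recombinant 6xHis-PfCDPK1 (10 μM) in HEPES-NaCl (pH 7.5) with 0.05 % Tween-20 was labelled with 30 μM cysteine-reactive red maleimide dye for 30 min at RT in the dark. It was then column-purified, keeping fractions below 1000 fluorescence counts. Test compound was serially titrated (4.8 nM–80 μM or 2.4 nM–40 μM) against constant labelled protein and premixed 10 min at RT in the dark. MST was run at RT, 20 % LED and 40 % MST power.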

rPfCDPK1 = rPfCDPK1 (Plasmodium falciparum, UniProt P62344); experiment: In vitro kinase assay; format: biochemical
How it was run: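 100 ng 6xHis-CDPK1 per reaction in 100 mM Tris-Cl pH 7.4, 50 mM MgCl2, 2.5 mM DTT, 2.5 mM MnCl2, with or without Ca2+ (2.5 mM EGTA). Dephosphorylated bovine casein substrate. Enzyme pre-incubated with test compound (1 or 5 µM) for 20 min at RT. ATP-started reaction run 1 h at 30 °C. ADP formation read by ADP-Glo luminescence.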

[6] = test system: mammalian kinome (HepG2 lysate); experiment: In vitro kinase assay with HepG2 lysate; format: biochemical, human; settings: HepG2 cytosolic fraction; 1 and 5 μM
How it was run: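 HepG2 cells (10^7) were lysed for 1 h at 4 °C in 20 mM Tris (pH 7.7), 0.5 % NP-40, 200 mM NaCl, 50 mM NaF, 0.2 mM orthovanadate, protease inhibitors and 0.1 % 2-mercaptoethanol. The lysate was spun at 13,000 rpm for 10 min. Kinase activity of the supernatant was measured by ADP-Glo luminescence with test compound at 1 and 5 μM.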

P. falciparum CQ^S-3D7 [7] = settings: stated IC50 of the standard drug, used as positive control; ref not given; cited from earlier work
[8] = Plasmodium falciparum, CQ^S-3D7
[9] = Plasmodium falciparum, 3D7, CQ^S-3D7

rPfCDPK1, sequence (P62344 whole entry): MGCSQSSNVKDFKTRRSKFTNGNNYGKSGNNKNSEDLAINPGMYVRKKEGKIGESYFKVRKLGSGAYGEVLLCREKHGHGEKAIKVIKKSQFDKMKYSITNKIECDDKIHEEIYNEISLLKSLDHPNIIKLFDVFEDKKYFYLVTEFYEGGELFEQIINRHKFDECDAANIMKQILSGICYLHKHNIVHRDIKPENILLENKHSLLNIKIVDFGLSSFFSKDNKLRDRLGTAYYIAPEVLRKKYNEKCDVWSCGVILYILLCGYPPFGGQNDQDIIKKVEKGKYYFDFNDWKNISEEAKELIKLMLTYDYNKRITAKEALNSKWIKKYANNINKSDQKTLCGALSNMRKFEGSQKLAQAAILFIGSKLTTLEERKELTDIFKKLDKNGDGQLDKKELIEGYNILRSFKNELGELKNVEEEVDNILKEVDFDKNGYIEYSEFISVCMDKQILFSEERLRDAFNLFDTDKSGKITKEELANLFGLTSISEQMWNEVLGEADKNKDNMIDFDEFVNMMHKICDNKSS
recombinant 6xHis-CDPK1 protein (rPfCDPK1), sequence (P62344 whole entry): as above

In the case of CCCCCC(=O)NCCc1c[nH]c2ccccc12 [A, N-[2-(1H-indol-3-yl)ethyl]hexanamide], the “PfCDPK1 inhibition potency in words” value (PfCDPK1) is listed as “sub-micromolar potency”.

Cc1ccccc1C(=O)/C=C/c1cn(Cc2cn(-c3ccnc4cc(Cl)ccc34)nn2)c2ccccc12 [7r, (E)-3-(1-((1-(7-chloroquinolin-4-yl)-1H-1,2,3-triazol-4-yl)methyl)-1H-indol-3-yl)-1-o-tolylprop-2-en-1-one] gave a pIC50 (P. falciparum CQ^S-3D7 [1]; CQ^S-3D7) of 5.74, an inhibition at 10 µM (P. falciparum CQ^S-3D7 [1]; [8]) of over 50% and a pIC50 (P. falciparum CQ^S-3D7 [1]; [9]) of 5.46. For the same molecule, the pIC50 (P. falciparum CQ^R-RKL-9; CQ^R-RKL-9, one intra-erythrocytic cycle) was 5.57, the “Resistance Index (RI)” value (P. falciparum CQ^R-RKL-9; IC50 CQ^R-RKL-9/CQ^S-3D7) was 1.49 and the “intra-erythrocytic progression: stage affected” value (CQ^S-3D7 P. falciparum) was “effective against the mature stages of the parasite”. The “growth progression, morphology” value (CQ^S-3D7 P. falciparum; ring stage treated at IC50 concentration, 40 and 56 h post-treatment) was “stuck at the trophozoite stage with altered morphology”, the “free monomeric heme (control-free heme)” value [2] was 48.8% and 48% and the hemolysis at 1 h, 50 µM (Hemolytic activity) was 2.3%. The hemolysis at 1 h, 800 µM (Hemolytic activity) was 5.9%, the “hemolytic activity in words” value (human RBCs) was “no significant lysis; also recorded: no apparent hemolytic activity” and the viability at 24 h, 100 µM (MTT cytotoxicity assay [3]) was over 90%. For the same molecule, the cytotoxicity in words (HEK293 cells) was “non-cytotoxic”, the viability at 24 h, 100 µM (MTT cytotoxicity assay [4]) was over 90% and the cytotoxicity in words (HepG2 cells) was “non-cytotoxic”. For the same molecule, the pKd [5] was 5.14, the inhibition at 1 µM (rPfCDPK1; read-out: PI of PfCDPK1 (inhibition of phosphorylation activity), 1 μM) was 45.5% and the inhibition at 5 µM (rPfCDPK1; read-out: PI of PfCDPK1 (inhibition of phosphorylation activity), 5 μM) was 43.8%. For the same molecule, the “inhibition of host kinase activity in words” value [6] was “no inhibition of the host kinase activity; also recorded: no inhibitory effect on the human kinome; also recorded: no inhibitory effect on the human kinases”.

With O=Cc1cn(Cc2cn(-c3ccnc4cc(Cl)ccc34)nn2)c2ccccc12 [compound 9, 1-((1-(7-chloroquinolin-4-yl)-1H-1,2,3-triazol-4-yl)methyl)-1H-indole-3-carbaldehyde] the “growth inhibition in words” value (P. falciparum CQ^S-3D7 [1]; at the tested concentration, CQ^S 3D7) was “poor inhibition; also recorded: not a good inhibitor”.

O=C(/C=C/c1cn(Cc2cn(-c3ccnc4cc(Cl)ccc34)nn2)c2ccccc12)c1cccs1 [7p, (E)-3-(1-((1-(7-chloroquinolin-4-yl)-1H-1,2,3-triazol-4-yl)methyl)-1H-indol-3-yl)-1-(thiophen-2-yl)prop-2-en-1-one] showed an inhibition at 10 µM (P. falciparum CQ^S-3D7 [1]; [8]) of over 50%.

In the case of COc1ccc(C(=O)/C=C/c2cn(Cc3cn(-c4ccnc5cc(Cl)ccc45)nn3)c3ccccc23)cc1 [7n, (E)-3-(1-((1-(7-chloroquinolin-4-yl)-1H-1,2,3-triazol-4-yl)methyl)-1H-indol-3-yl)-1-(4-methoxyphenyl)prop-2-en-1-one], the inhibition at 10 µM (P. falciparum CQ^S-3D7 [1]; [8]) was over 50%.

With O=C(/C=C/c1cn(Cc2cn(-c3ccnc4cc(Cl)ccc34)nn2)c2ccccc12)c1ccccc1Cl [7h, (E)-1-(2-chlorophenyl)-3-(1-((1-(7-chloroquinolin-4-yl)-1H-1,2,3-triazol-4-yl)methyl)-1H-indol-3-yl)prop-2-en-1-one] the inhibition at 10 µM (P. falciparum CQ^S-3D7 [1]; [8]) was over 50%.

Work on O=C(/C=C/c1cn(Cc2cn(-c3ccnc4cc(Cl)ccc34)nn2)c2ccccc12)c1cccc(Br)c1 [7f, (E)-1-(3-bromophenyl)-3-(1-((1-(7-chloroquinolin-4-yl)-1H-1,2,3-triazol-4-yl)methyl)-1H-indol-3-yl)prop-2-en-1-one] yielded an inhibition at 10 µM (P. falciparum CQ^S-3D7 [1]; [8]) of over 50%.

With COc1ccccc1C(=O)/C=C/c1cn(Cc2cn(-c3ccnc4cc(Cl)ccc34)nn2)c2ccccc12 [7l, (E)-3-(1-((1-(7-chloroquinolin-4-yl)-1H-1,2,3-triazol-4-yl)methyl)-1H-indol-3-yl)-1-(2-methoxyphenyl)prop-2-en-1-one] the pIC50 (P. falciparum CQ^S-3D7 [1]; [9]) was 5.62, the pKd [5] was 4.76 and the “PI of PfCDPK1 (inhibition of phosphorylation activity)” value (rPfCDPK1; 1 μM) was 71.9%. For the same molecule, the “inhibition of host kinase activity in words” value [6] was “no inhibition of the host kinase activity”.

For CCN(CC)CCCC(C)Nc1ccnc2cc(Cl)ccc12 (stereo not drawn) [CQ, chloroquine], the pIC50 (P. falciparum CQ^S-3D7 [7]) is given as 7.60.
